Reference: ChEMBL document CHEMBL1123612, “Studies on histamine H2 receptor antagonists. 2. Synthesis and pharmacological activities of N-sulfamoyl and N-sulfonyl amidine derivatives” (1987)

How the values were obtained:
[1] = target: Histamine H2 receptor (Cavia porcellus) (UniProt P47747); assay: Histamine H2 receptor antagonist activity (chronotropic response to histamine) in guinea pig right atrium; type: functional, tissue-based; settings: Cardiac atrium
In short: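 Spontaneously beating atrium; rate recorded via force-displacement transducer. Test compound added 10 min before histamine (5 × 10⁻⁶ M), three to four concentrations per compound. Percent inhibition of the histamine-induced rate increase plotted against log concentration; 50% inhibitory dose read from the dose-response curve (means ± SE).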

Canis familiaris [2] = assay: (§1) Reduction in gastric acid secretion under histamine[160 ug/(kg h)] stimulation in anesthetized dogs after intravenous administration; type: functional; settings: Canis lupus familiaris, Stomach
In short: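 Fasted (24 h) mongrel dogs, 8-10 kg, anesthetized with iv pentobarbital (30 mg/kg). Gastric juice acidity titrated with 0.05 N NaOH. Percent inhibition per dose taken from predrug acid output versus minimum output, usually reached within 45 min of dosing. ED50 read from semilog plot of inhibition against dose; two to four dogs per compound.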

Canis familiaris [3] = assay: as §1; settings: Canis lupus familiaris, Stomach

Chain of Histamine H2 receptor (Cavia porcellus) (P47747 whole entry): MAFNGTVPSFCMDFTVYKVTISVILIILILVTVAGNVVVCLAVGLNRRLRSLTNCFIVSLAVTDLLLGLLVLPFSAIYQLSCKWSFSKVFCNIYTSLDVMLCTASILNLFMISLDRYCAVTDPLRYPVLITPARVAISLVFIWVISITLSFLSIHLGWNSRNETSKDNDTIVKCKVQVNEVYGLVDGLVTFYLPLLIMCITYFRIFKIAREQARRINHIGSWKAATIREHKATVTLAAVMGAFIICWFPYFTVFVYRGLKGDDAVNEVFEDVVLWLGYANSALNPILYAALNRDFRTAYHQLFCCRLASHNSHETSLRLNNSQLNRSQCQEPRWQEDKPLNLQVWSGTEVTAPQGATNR

Compound | ED50 [1] [µM] | ED50 (Canis familiaris [2]) [mg/kg] | ED50 (Canis familiaris [3]) [mg/kg]
N=C(N)Nc1nc(CCCCC(=N)NNS(=O)(=O)c2ccccc2)cs1 | 23 | – | –
N=C(N)Nc1nc(CCCCC(=N)NS(=O)(=O)c2ccccc2)cs1 | 0.58 | 0.0194 | –
N=C(CCCOc1cccc(CN2CCCCC2)c1)NS(N)(=O)=O | 1.4 | – | –
N=C(N)Nc1nc(CCCCC(=N)NS(=O)(=O)NC2CCCCC2)cs1 | 1.3 | – | –
CS(=O)(=O)NC(=N)CCSCc1csc(N=C(N)N)n1 | 0.51 | – | –
CN(C)Nc1nc(CSCCC(=N)NS(N)(=O)=O)cs1 | > 100 | – | –
N=C(N)Nc1nc(C[S+]([O-])CCC(=N)NS(N)(=O)=O)cs1 (configuration not stated) | 73 | – | –
CNS(=O)(=O)NC(=N)CCSCc1csc(N=C(N)N)n1 | 0.86 | 0.0366 | –
CCS(=O)(=O)NC(=N)CCCCc1csc(N=C(N)N)n1 | 0.6 | 0.0244 | –
N=C(N)Nc1nc(CSCCC(=N)NNS(=O)(=O)c2ccccc2)cs1 | 8.3 | – | –
N=C(N)Nc1nc(CSCCC(=N)NS(=O)(=O)NCc2ccccc2)cs1 | 1.1 | 0.0396 | –
N=C(N)Nc1nc(CCCCC(=N)NS(=O)(=O)c2ccc(N)cc2)cs1 | 0.35 | 0.0101 | –
N=C(N)Nc1nc(CSCCC(=N)NS(N)(=O)=O)no1 | > 100 | – | –
CCCNS(=O)(=O)NC(=N)CCCCc1csc(N=C(N)N)n1 | 0.56 | 0.0266 | –
CN/C(=N\CCSCc1nc[nH]c1C)NC#N [CIMETIDINE] | 2.7 | – | 0.33
N=C(N)Nc1nc(CSCCC(=N)NS(=O)(=O)c2ccc(N)cc2)cs1 | 0.45 | 0.03 | –
CN(C)Cc1ccc(CSCCC(=N)NS(N)(=O)=O)o1 | 17 | – | –
C/N=C(\N)Nc1nc(CSCCC(=N)NS(N)(=O)=O)cs1 | 0.48 | 0.0518 | –
Cc1[nH]cnc1CSCCC(=N)NS(N)(=O)=O | > 100 | – | –
CN(C)S(=O)(=O)NC(=N)CCSCc1csc(N=C(N)N)n1.O=C(O)/C=C\C(=O)O | 1.4 | 0.277 | –
NC(N)=Nc1nc(CSCC/C(N)=N/S(N)(=O)=O)cs1 [FAMOTIDINE] | 0.27 | 0.0087 | –
N=C(N)Nc1nc(CSCCC(=N)NS(=O)(=O)c2ccccc2)cs1 | 0.7 | 0.0568 | –
N=C(N)Nc1nc(CCCCC(=N)NS(N)(=O)=O)cs1 | 0.23 | 0.0089 | –
N=C(CCSCc1ccccn1)NS(N)(=O)=O | > 100 | – | –
